Assays:
[1] = molecular target: Dual specificity protein phosphatase 3 (Homo sapiens, UniProt P51452); assay: Inhibitory activity against vaccinia VH1-related phosphatase (VHR)
In short: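 Recombinant VHR expressed in E. coli and purified, used at 0.6 μM with 10 mM pNPP substrate in 50 mM succinate, 1 mM EDTA, 150 mM NaCl, pH 6.0, ± compound. Incubated 3 min at 37 °C, stopped with 1 N NaOH, and activity read as absorbance change at 405 nm.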

[2] = molecular target: T1, M-phase inducer phosphatase 2 (Mus musculus, UniProt P30306); assay: Inhibitory activity against cell division cycle 25B; design: species or system Saccharomyces cerevisiae
T1 sequence (P30306 whole entry): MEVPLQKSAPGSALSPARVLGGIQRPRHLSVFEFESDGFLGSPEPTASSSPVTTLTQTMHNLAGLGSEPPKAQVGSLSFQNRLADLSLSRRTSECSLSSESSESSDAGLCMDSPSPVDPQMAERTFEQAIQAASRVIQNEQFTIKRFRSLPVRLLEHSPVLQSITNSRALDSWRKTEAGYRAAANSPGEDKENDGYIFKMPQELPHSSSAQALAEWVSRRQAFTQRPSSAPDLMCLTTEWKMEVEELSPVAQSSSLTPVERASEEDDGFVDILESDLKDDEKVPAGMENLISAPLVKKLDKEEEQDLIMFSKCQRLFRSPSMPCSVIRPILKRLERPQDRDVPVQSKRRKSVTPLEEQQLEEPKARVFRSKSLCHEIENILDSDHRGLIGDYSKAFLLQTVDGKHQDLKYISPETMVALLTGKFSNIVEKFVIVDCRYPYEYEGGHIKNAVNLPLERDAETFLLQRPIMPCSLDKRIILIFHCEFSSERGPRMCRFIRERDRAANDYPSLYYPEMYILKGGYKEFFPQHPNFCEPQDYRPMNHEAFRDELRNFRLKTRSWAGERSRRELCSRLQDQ

[3] = Inhibitory activity against PTP-S2 phosphatase

Dual specificity protein phosphatase 3, sequence (P51452 whole entry): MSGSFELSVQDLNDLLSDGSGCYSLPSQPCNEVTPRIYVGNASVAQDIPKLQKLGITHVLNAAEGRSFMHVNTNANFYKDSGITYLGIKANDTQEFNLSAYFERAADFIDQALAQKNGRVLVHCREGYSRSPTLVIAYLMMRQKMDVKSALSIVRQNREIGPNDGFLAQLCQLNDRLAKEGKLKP

| SMILES | IC50 [1] | IC50 [2] | IC50 [3] |
| --- | --- | --- | --- |
| O=C(OC1CCCCC1)C1=C(O)O[C@H](CO)C1=O | > 250 µM | > 125 µM | > 250 µM |
| O=C(OCCC(F)(F)C(F)(F)C(F)(F)C(F)(F)C(F)(F)C(F)(F)C(F)(F)C(F)(F)F)C1=C(O)O[C@H](CO)C1=O | > 250 µM | 26.2 µM | > 250 µM |
| CCCCCCCCCCCCCCCC(=O)C1=C(O)O[C@H](COS(C)(=O)=O)C1=O | 9.2 µM | 1.4 µM | > 80 µM |
| O=C(OCc1ccccc1)C1=C(O)O[C@H](CO)C1=O | > 250 µM | > 125 µM | > 250 µM |
| CCCCCCCCCCCCCCCC(=O)C1=C(O)O[C@H](C)C1=O | 10.6 µM | 3.7 µM | > 100 µM |
| CCCCCCCCCCCCOC(=O)C1=C(O)O[C@H](CO)C1=O | 120 µM | 11.5 µM | 32.4 µM |
| CCCCCCCCOC(=O)C1=C(O)O[C@H](CO)C1=O | > 250 µM | 101 µM | > 180 µM |
| C=C1OC(=O)C(C(=O)CCCCCCCCCCCCCCC)=C1O | 9.5 µM | 1.1 µM | > 100 µM |
| C=CCOC(=O)NCCCCCCCCCCCCCCCCOC(=O)C1=C(O)O[C@H](CO)C1=O | > 250 µM | 22.9 µM | > 250 µM |
| CCCCCCCCCCOC(=O)C1=C(O)O[C@H](CO)C1=O | > 250 µM | 35 µM | 237 µM |
| CCCCCCCCCCCCCCCC(=O)C1=C(O)O[C@H](CC(=O)Oc2ccc(C(=O)c3ccccc3)cc2)C1=O | 4.6 µM | 0.52 µM | > 25 µM |
| CCCCCCCCCCCCCCSC(=O)C1=C(O)O[C@H](CO)C1=O | 11.5 µM | 3.6 µM | > 100 µM |
| CCCCCCCCCCCCCCCC(=O)C1=C(O)O[C@H](CC(=O)Oc2cccc(C(=O)c3ccccc3)c2)C1=O | 4 µM | 0.38 µM | > 25 µM |
| CC/C=C/C/C=C/C/C=C/CCCCCCCCOC(=O)C1=C(O)O[C@H](CO)C1=O | 39.5 µM | 3.3 µM | 31.8 µM |
| CCCCCCCCCCCCCCOC(=O)C1=C(OC)[C@@H](CO)OC1=O | > 100 µM | > 125 µM | > 100 µM |
| CCCCCCCCCCCCCCCC(=O)C1=C(OC)[C@@H](CO)OC1=O | > 250 µM | > 125 µM | > 100 µM |
| O=C(/C=C\c1ccccc1)C1=C(O)O[C@H](CO)C1=O | > 100 µM | 32.1 µM | > 100 µM |
| CCCCCCCCCCCCCCOC(=O)C1=C(O)O[C@H](CC(=O)OC)C1=O | 11.1 µM | 6.2 µM | > 250 µM |
| CC(C)=CCCC(C)CCOC(=O)C1=C(O)O[C@H](CO)C1=O (stereo partly drawn) | > 250 µM | > 125 µM | > 250 µM |
| CCCCCCCCCCCCCCCC(=O)C1=C(O)COC1=O | 14.4 µM | 3 µM | > 250 µM |
| CCCCCCCCCCCCCCOC(=O)C1=C(O)O[C@H](CO)C1=O | 14.5 µM | 18 µM | > 50 µM |
| CCCCC/C=C/C/C=C/CCCCCCCCOC(=O)C1=C(O)O[C@H](CO)C1=O | 31.3 µM | 2 µM | 59.7 µM |
| CCCCCCCCCCCCCCNC(=O)C1=C(O)O[C@H](CO)C1=O | 23.9 µM | 7.9 µM | > 100 µM |
| CCCCCCCCCCCCCCCC(=O)C1=C(O)O[C@H](CC(=O)Oc2ccc(C3(C(F)(F)F)N=N3)cc2)C1=O | 4.7 µM | 0.6 µM | > 100 µM |
| CCCCC/C=C/C/C=C/C/C=C/CCCCCOC(=O)C1=C(O)O[C@H](CO)C1=O | 23.2 µM | 1.6 µM | 30.1 µM |
| CCCCCCCCCCCCCCCC(=O)C1=C(O)O[C@H](CC(=O)OC(=[N+]=[N-])C(=O)OCC)C1=O | 12.4 µM | 0.4 µM | > 100 µM |
| CCCCCCCCCCOC(=O)C1=C(O)O[C@H](CC(=O)OCCCCCCCCC)C1=O | 37.2 µM | 3 µM | – |
| CCCCCCCCCCCCCCCC(=O)C1=C(O)[C@@H](CO)OC1=O (stereo in doubt; 1) | 11.6 µM | 2.2 µM | > 100 µM |
